Source: PubChem BioAssay
Shown are actives, neighbours in structure and some others; about 0.64% of the full set was active somewhere.
TNF necrop inh – TNF-alpha cell death inhibition in Jurkat FADD-/- cells; Jurkat FADD-/- TNF necroptosis rescue, ATP luminescence, 24 h; 0 = TNF only, 100 = no-TNF cells; AID 463075; 0.068% of 220,000 active; activation (protection from cell death), % at 10 µM;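 active = activation, meaning protection from cell death, of at least 50% relative to plate controls; inactive = activation below 50%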;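 note: necroptosis triggered by 40 ng/mL TNF-alpha added together with compound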
zVAD death inh – blocks zVAD induced death of L929 cells | viability rescue, % at 10 µM | L929 zVAD necroptosis rescue, ATP luminescence, 24 h; with zVAD 60 µM | 0.38% of 220,000 active;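 active = activation, scaled between plate controls, above about 75%, limit read from the data; inactive = activation under that limit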;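 note: 0% = zVAD with DMSO and 100% = DMSO alone without zVAD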
Rad51 HR inh – blocks human Rad51 in homologous recombination | Q06609 | hRad51 DNA strand exchange, fluorescence dequenching | inhibition, % at 10 µM | 0.085% of 200,000 active | AID 1385;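 active = inhibition above 40% at the single screening dose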;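 note: 0% = DMSO control wells and 100% = blanks with heterologous ssDNA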
Target sequence (Q06609 whole entry, looked up): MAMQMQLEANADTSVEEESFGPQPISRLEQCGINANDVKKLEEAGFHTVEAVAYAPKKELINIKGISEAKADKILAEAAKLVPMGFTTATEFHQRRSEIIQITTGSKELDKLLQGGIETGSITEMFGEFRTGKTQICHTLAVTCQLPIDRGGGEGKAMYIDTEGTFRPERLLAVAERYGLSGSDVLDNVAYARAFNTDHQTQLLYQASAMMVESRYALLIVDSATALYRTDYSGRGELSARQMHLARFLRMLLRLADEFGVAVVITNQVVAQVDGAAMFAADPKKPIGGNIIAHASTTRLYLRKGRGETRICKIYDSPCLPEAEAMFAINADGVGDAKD
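Material: human Rad51–ssDNA filaments; Probe or stimulus: labelled 47-mer dsDNA for strand exchange; Doses: single 10 µM dose; Incubation: 37 °C 15-min filament assembly, 30-min compound preincubation, 15-min exchange; Technique: FRET fluorescence dequenching, excitation 485 nm, emission 520 nm; Measure: Fluorescence-based percent inhibition, control- and blank-normalised; Benchmarks: plate control and blank wells.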
sdo1 growth – restores growth of sdo1-depleted yeast. S. cerevisiae sdo1-depleted JHY4D growth rescue, OD600 30 h; active compounds read high; pdr5 snq2 efflux-pump mutant strain. z-score at 10 µM. 0.21% of 140,000 active;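 active = z-score above 3 at both the 24 hr and the 30 hr optical density reads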;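 note: z-score against mean and SD of all compound wells on the same plate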
sdo1 rescue conf – confirmation of growth rescue in SDO1-depleted yeast, bone marrow failure | S. cerevisiae JHY4D (SDO1-depleted) growth rescue, OD600, 30 h; active compounds read high; efflux-deficient strain, SNQ2 and PDR5 mutated | shares compounds with sdo1 growth | OD recovery (test concentration not listed) | AID 949 | 44% of 440 active;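 active = yeast growth recovered at 30 hours, either rising with dose fitted slope above 0.001 or with average optical density gain above 0.07, some results past the limit were not filed as active; inactive = growth falling with dose or no effect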;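 note: gain in OD600 from 0 h to 30 h averaged across all seven doses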
zVAD necrop conf – confirmed blocker of zVAD induced death in L929 cells; AID 463117; L929 zVAD-induced necroptosis rescue, ATP luminescence, 24 h; shares compounds with zVAD death inh; activation (protection from necroptosis), % at 10 µM; 16% of 760 active;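 active = mean protection from necroptosis of at least 50% over duplicate tests; inactive = mean protection below 50%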;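 note: 0% = cells with zVAD alone and 100% = vehicle cells without zVAD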
* marks the source's active call; other numbers are inactive results.

Screening O=C(/C=C/c1ccccc1)c1c(O)n(CCc2ccccc2)c(=O)[nH]c1=O returned TNF necrop inh -1, zVAD death inh 83*, Rad51 HR inh 0, sdo1 growth -2 and zVAD necrop conf 1.
`Cc1ccsc1C(=O)C1CCCN(Cc2cnc(N3CCCC3)s2)C1` (stereo unspecified) gave TNF necrop inh 2, zVAD death inh 2 and Rad51 HR inh -2.
Screening O=C(/C=C/c1ccc2c(c1)OCO2)c1c(O)n(CCc2ccccc2)c(=O)[nH]c1=O returned TNF necrop inh -5, zVAD death inh 0 and Rad51 HR inh -7.
For O=P(OCC(F)(F)C(F)F)(N1CCOCC1)N1CCOCC1 the results were TNF necrop inh 1, zVAD death inh 1, Rad51 HR inh 89* and sdo1 growth 0.96.
`COC1CC(OC2CCC3(C)C(CCC4C3CCC3(C)C(C5=CC(=O)OC5)C(OC(C)=O)CC43O)C2)OC(C)C1OC1OC(COC2OC(CO)C(O)C(O)C2O)C(O)C(O)C1O` (stereo unspecified) gave TNF necrop inh -19, zVAD death inh -1 and Rad51 HR inh 7.
`O=C(c1ccc2nc3ccc(Cl)cc3c(=O)n2c1)N1CCC2(CC1)OCCO2` gave TNF necrop inh -2 and zVAD death inh 0.
Screening CC(=O)OC[C@]12CCC(C)=C[C@H]1O[C@@H]1[C@H](O)[C@@H](OC(C)=O)[C@@]2(C)[C@]12CO2 returned TNF necrop inh -24, zVAD death inh 95*, Rad51 HR inh -2 and zVAD necrop conf 82*.
CC(=O)N(C)CC#CCN1CCCC(CO)C1 (stereo unspecified) was read as Rad51 HR inh -8.
For O=C(Nc1nc(-c2ccccc2)c(-c2ccccc2)s1)c1ccc(S(=O)(=O)N(CCCl)CCCl)cc1 the results were TNF necrop inh 4, zVAD death inh 2, Rad51 HR inh -6 and sdo1 growth 1.2.
`O=C(NCCN1CCOCC1)c1ccc(Cl)nc1` gave TNF necrop inh 0, zVAD death inh 0 and Rad51 HR inh 40*.
`CCOC(=O)c1cc(CC)sc1/N=C/c1c(O)[nH]c(=S)[nH]c1=O` gave TNF necrop inh -4, zVAD death inh 1, Rad51 HR inh -118, sdo1 growth 14* and sdo1 rescue conf 0.069.
For CCCCCn1c(N)c(C(=O)NCCN2CCOCC2)c2nc3ccccc3nc21 the results were TNF necrop inh -10, zVAD death inh 0, Rad51 HR inh -2 and sdo1 growth -0.41.
For O=C(Nc1ccc(Cl)cc1)Nc1nccs1 the results were TNF necrop inh -4, zVAD death inh 86*, Rad51 HR inh 9, sdo1 growth 0.02 and zVAD necrop conf 7.
`C=C1C(=O)O[C@@H]2C[C@@H](C)[C@@H]3C=CC(=O)[C@@]3(C)[C@@H](O)[C@H]12` gave TNF necrop inh 53*, zVAD death inh 94* and Rad51 HR inh 1.
